How the values were obtained:
HepG2 = assay: Cytotoxicity against human HepG2 cells after 48 hrs by MTT assay; details: HepG2, 48 h
[1] = Selectivity index, ratio of IC50 for human HepG2 cells to IC50 for Entamoeba histolytica HM1:IMSS
Entamoeba histolytica = assay: Antiamoebic activity against Entamoeba histolytica HM1:IMSS after 72 hrs by microdilution method; type: functional, organism-based; details: HM-1:IMSS
in vitro [2] = details: human, HepG2 cells
[3] = Cytotoxicity against human HepG2 cells assessed as cell viability at 50 to 100 uM after 48 hrs by MTT assay
in vitro [4] = details: human, HepG2 cells; remark: listed apart in the source
[5] = Cytotoxicity against human HepG2 cells assessed as cell viability at 100 uM after 48 hrs by MTT assay; type: cell-based; details: read-out: Activity
Summary of the method: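 HepG2 grown in DMEM, 10% heat-inactivated FBS, antibiotics, 37 °C, 5% CO2; 1.2 × 10^4 cells/well pre-grown 48 h, then exposed to compounds (3.13–100 µM; DMSO stocks diluted in medium) for 48 h at 37 °C; MTT read-out at 570 nm, reference 655 nm; viability as % of untreated control; triplicate, repeated thrice.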

Structure (SMILES)	IC50 (HepG2) [µM]	Ratio IC50 [1]	IC50 (Entamoeba histolytica) [µM]	viability at 48 h, 25 µM (in vitro [2]) [%]	viability at 48 h, 100 µM [3] [%]	viability at 48 h, 3.13 µM (in vitro [4]) [%]	viability at 48 h, 100 µM [5] [%]
O=C(/C=C/c1ccc([N+](=O)[O-])cc1)c1ccccc1	64.7	10.74	6.02	72	40	95	
Cc1ccc(C(=O)/C=C/c2ccc(Cl)cc2)cc1	74.2	14.21	5.22	72	40	95	
Cc1ccc(C(=O)/C=C/c2ccc([N+](=O)[O-])cc2)cc1	85.6	16.85	5.08	72	40	95	
COc1ccc(-c2nnnn2CC(=O)N2N=C(c3ccccc3)CC2c2ccccc2)cc1 (configuration not stated)	85.3	16.03	5.32	72	40	95	
COc1ccc(-c2nnnn2CC(=O)N2N=C(c3ccccc3)CC2c2ccc(Cl)cc2)cc1 (configuration not stated)	80.4	26.62	3.02	72	40	95	
COc1ccc(-c2nnnn2CC(=O)N2N=C(c3ccccc3)CC2c2ccc(C)cc2)cc1 (configuration not stated)	> 100	>78.12	1.28				≥ 68
COc1ccc(-c2nnnn2CC(=O)N2N=C(c3ccccc3)CC2c2ccc(OC)cc2)cc1 (configuration not stated)	> 100	>86.2	1.16				≥ 68
COc1ccc(-c2nnnn2CC(=O)N2N=C(c3ccccc3)CC2c2ccc([N+](=O)[O-])cc2)cc1 (configuration not stated)	79.8	21.68	3.68	72	40	95	
COc1ccc(-c2nnnn2CC(=O)N2N=C(c3ccc(Cl)cc3)CC2c2ccccc2)cc1 (configuration not stated)	90.6	28.76	3.15	72	40	95	
COc1ccc(-c2nnnn2CC(=O)N2N=C(c3ccc(Cl)cc3)CC2c2ccc(Cl)cc2)cc1 (configuration not stated)	80.3	17.26	4.65	72	40	95	
COc1ccc(-c2nnnn2CC(=O)N2N=C(c3ccc(Cl)cc3)CC2c2ccc(C)cc2)cc1 (configuration not stated)	92.6	31.28	2.96	72	40	95	
COc1ccc(-c2nnnn2CC(=O)N2N=C(c3ccc(Cl)cc3)CC2c2ccc(OC)cc2)cc1 (configuration not stated)	> 100	>38.02	2.63	72	40	95	
COc1ccc(-c2nnnn2CC(=O)N2N=C(c3ccc(Cl)cc3)CC2c2ccc([N+](=O)[O-])cc2)cc1 (configuration not stated)	86.5	17.68	4.89	72	40	95	
COc1ccc(-c2nnnn2CC(=O)N2N=C(c3ccc(C)cc3)CC2c2ccccc2)cc1 (configuration not stated)	> 100	>83.33	1.2				≥ 68
COc1ccc(-c2nnnn2CC(=O)N2N=C(c3ccc(C)cc3)CC2c2ccc(Cl)cc2)cc1 (configuration not stated)	98	34.5	2.84	72	40	95	
COc1ccc(-c2nnnn2CC(=O)N2N=C(c3ccc(C)cc3)CC2c2ccc(C)cc2)cc1 (configuration not stated)	> 100	>116.27	0.86				≥ 68

Structure (SMILES)	IC50 (HepG2) [µM]	Ratio IC50 [1]	IC50 (Entamoeba histolytica) [µM]	viability at 48 h, 25 µM (in vitro [2]) [%]	viability at 48 h, 100 µM [3] [%]	viability at 48 h, 3.13 µM (in vitro [4]) [%]	viability at 48 h, 100 µM [5] [%]
COc1ccc(-c2nnnn2CC(=O)N2N=C(c3ccc(C)cc3)CC2c2ccc(OC)cc2)cc1 (configuration not stated)	> 100	>92.59	1.08				≥ 68
COc1ccc(-c2nnnn2CC(=O)N2N=C(c3ccc(C)cc3)CC2c2ccc([N+](=O)[O-])cc2)cc1 (configuration not stated)	> 100	>38.02	2.63	72	40	95	
O=C(/C=C/c1ccc([N+](=O)[O-])cc1)c1ccc(Cl)cc1	40.2	6.5	6.18	72	40	95	
O=C(/C=C/c1ccccc1)c1ccc(Cl)cc1	94.7	13.6	6.96	72	40	95	
COc1ccc(/C=C/C(=O)c2ccc(C)cc2)cc1	> 100	>21.01	4.76	72	40	95	
COc1ccc(/C=C/C(=O)c2ccc(Cl)cc2)cc1	97.2	19.05	5.1	72	40	95	
Cc1ccc(/C=C/C(=O)c2ccccc2)cc1			4.38				
Cc1ccc(/C=C/C(=O)c2ccc(Cl)cc2)cc1	92.6	17.4	5.32	72	40	95	
Cc1ccc(C(=O)/C=C/c2ccccc2)cc1	> 100	>20.7	4.83	72	40	95	
O=C(/C=C/c1ccc(Cl)cc1)c1ccc(Cl)cc1 [4',4-DICHLOROCHALCONE]	82.8	14.13	5.86	72	40	95	
Cc1ccc(/C=C/C(=O)c2ccc(C)cc2)cc1 [4,4'-DIMETHYLCHALCONE]	> 100		4.19	72	40	95	
O=C(/C=C/c1ccc(Cl)cc1)c1ccccc1 [4-CHLORO CHALCONE]	97.2	13.27	7.32	72	40	95	
COc1ccc(/C=C/C(=O)c2ccccc2)cc1 [4-METHOXY CHALCONE]	> 100	>16.86	5.93	72	40	95	
O=C(/C=C/c1ccccc1)c1ccccc1 [CHALCONE]	> 100	>7.78	12.9	72	40	95	
Cc1ncc([N+](=O)[O-])n1CCO [METRONIDAZOLE]	> 100	>55.55				95	

— ChEMBL document CHEMBL2040818, “Synthesis and in vitro evaluation of novel tetrazole embedded 1,3,5-trisubstituted pyrazoline derivatives as Entamoeba histolytica growth inhibitors” (Eur J Med Chem, 2012)
